Activity calls are given as the source filed them. No cut-off for these calls is given here. Some results are limits rather than exact numbers.

A short description of data set [1]: Antioxidant activity assessed as trolox equivalent of AAPH-induced peroxyl radical scavenging activity at 1.3 to 13 uM up to 140 mins by ORAC-FL assay. The class given is functional. The method in brief: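 ORAC: fluorescein (7.5 nM) decay (ex 485/em 512 nm) followed 140 min at 37 °C. Peroxyl radicals came from 30 mM AAPH in 75 mM phosphate pH 7.4 with 100 µM DTPA, compounds at 1.3-13 µM. Curves normalised to initial fluorescence, and net AUC versus concentration compared with Trolox standard (1.5-24 µM). Three independent determinations, mean ± SD.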

Data set [2] deals with Plasma. Put plainly: Inhibition of AAPH-induced oxidation of human plasma derived LDL assessed as time of delay for initiation of propagation phase by measuring rate of oxygen consumption at 20 uM added before AAPH addition by high-resolution oxygen electrode.
In data set [3] the test system is Plasma. Description: Inhibition of AAPH-induced oxidation of human plasma derived LDL assessed as reversal of rate of oxygen consumption at 20 uM added after beginning of propagation phase by high-resolution oxygen electrode.
The species named for data set [4] is Mus musculus. Put plainly: Antiinflammatory activity in mouse […] cells assessed as reduction in INF-gamma/LPS-induced IL-1beta expression at 5 uM preincubated for 1 hr followed by INF-gamma/LPS addition for 4 hrs by Western blot analysis. The class given is functional, cell-based. The method in brief:
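Confluent J774 monolayers preincubated 1 h with compound at 5 µM, then stimulated 4 h at 37 °C, 5% CO₂ with IFN-γ 400 U/mL plus Salmonella enterica LPS 8 µg/mL. Whole-cell lysates resolved by 15% SDS-PAGE and immunoblotted with rabbit anti-IL-1β and Alexa Fluor 680 secondary. Bands quantified by densitometry, with loading checked on paired colloidal-blue gels. Three independent experiments, one-way ANOVA.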

Data set [5] is described as follows: Cytotoxicity in mouse […] cells assessed as change in cell survival at 0.3 to 5 uM after 2 to 24 hrs by MTT assay. The class given is cell-based. The method in brief:
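Confluent J774 cells exposed to compounds in DMEM at 37 °C, 5% CO₂ for 2 h and for 24 h. MTT (0.1 mg/mL in DPBS) then added for 3 h at 37 °C. Formazan dissolved in DMSO/glycine buffer pH 10.5 and absorbance read at 560 nm, with vehicle as reference.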
A general note: Tetrazolium dyes change colour on reduction, which living cells bring about.

Data set [6] is filed under the species Mus musculus. Put plainly: Antiatherogenic activity in mouse […] cells assessed as foam cell formation by measuring ox-LDL internalization at 2.5 to 5 uM preincubated for 1 hr followed by ox-LDL Dil addition for 4 hrs by Hoechst 3342-staining based fluorescence assay. In kind it is functional. The method in brief:
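J774 murine macrophages in DMEM with 10% FBS at 80% confluence (~2×10⁵ cells/well) preincubated 1 h with compound (0.3-5 µM range in plate-reader format). DiI-labelled Cu²⁺-oxidised LDL (10 µg/mL) then added for 4 h at 37 °C, 5% CO₂. Cells washed, nuclei stained with Hoechst 3342 (10 µg/mL, 10 min). Read-out is DiI (549/565 nm) to Hoechst (352/461 nm) fluorescence ratio.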

For `COc1ccc(/C=C(/C)[N+](=O)[O-])cc1`, the Activity in data set [1] was 0.46 equiv.

Turning to `C/C(=C/c1ccc(Br)cc1)[N+](=O)[O-]`, the Activity in data set [1] was 0.45 equiv. The same measure, in the same setting: as for `C/C(=C/c1ccc2c(c1)OCO2)[N+](=O)[O-]`, the figure is 1.6 equiv; as for `C/C(=C/c1cccs1)[N+](=O)[O-]`, 0.54 equiv; as for `COc1ccc(/C=C\[N+](=O)[O-])cc1`, 0.46 equiv. As for `O=[N+]([O-])/C=C\c1cccs1`, the Activity in data set [1] worked out at 0.43 equiv. Same read-out and setting: as for `C/C(=C/c1ccc(Cl)cc1)[N+](=O)[O-]`, the figure is 0.39 equiv; as for `CC(=O)Nc1ccc(CC[N+](=O)[O-])cc1`, 0.26 equiv. `O=[N+]([O-])/C=C\c1ccc(Br)cc1`: in data set [1], the Activity stood at 0.44 equiv. The same measure, in the same setting: as for `O=[N+]([O-])/C=C\c1ccc(Cl)cc1`, the figure is 0.44 equiv; as for `CSc1ccc(/C=C\[N+](=O)[O-])cc1`, 3.5 equiv. As to `CN(C)c1ccc(CC[N+](=O)[O-])cc1`, the Activity in data set [1] came to 13 equiv. In the data set on Plasma [2], the Time was greater than 40 min. Besides, the inhibition entry in the data set with Plasma [3] was “Active”. Moreover, in the data set listed under Mus musculus [4], the outcome was Active. As for `CN(C)c1ccc(/C=C\[N+](=O)[O-])cc1`, the Activity in data set [1] was 4.2 equiv; in data set [5] it was “Non-Toxic”. Also, the Time in the data set with Plasma [2] was found to be 20 min. The inhibition result with Plasma [3] was “inactive”. In addition, the result in the data set filed under Mus musculus [4] was Active. Besides, in the data set listed under Mus musculus [6], the outcome was inactive. With `C/C(=C/c1ccc(N(C)C)cc1)[N+](=O)[O-]`, the Activity in data set [1] is 5.4 equiv; in data set [5] it was “Non-Toxic”. Also, the Time with Plasma [2] came out at 20 min. Further, the inhibition entry in the data set on Plasma [3] is “inactive”. Also, the result in the data set filed under Mus musculus [4] was Active. Besides, in the data set filed under Mus musculus [6], the result was inactive. As to `CC(=O)Nc1ccc(/C=C\[N+](=O)[O-])cc1`, the Activity in data set [1] was determined as 0.63 equiv. Take `CC(Cc1ccc(N(C)C)cc1)[N+](=O)[O-]` (stereo unspecified): the Activity in data set [1] worked out at 10 equiv. Besides, the Time in the data set with Plasma [2] came to 30 min. The inhibition result in the data set on Plasma [3] is “Active”. Also, in the data set filed under Mus musculus [4], the outcome was Active. Consider `C/C(=C/c1ccccc1)[N+](=O)[O-]`, for which the Activity in data set [1] came out at 0.37 equiv. The same measure, in the same setting: as for `CSc1ccc(CC[N+](=O)[O-])cc1`, the figure is 2.8 equiv; as for `O=[N+]([O-])/C=C\c1ccccc1`, 0.29 equiv; as for `O=[N+]([O-])/C=C\c1ccc2c(c1)OCO2`, 0.72 equiv.
